Measurements taken from ChEMBL document CHEMBL1122190, “Mammary tumor inhibiting effect of 3,3'-diacetoxy-alpha, beta-dialkylstilbenes and of related stilbene oxides” (1982).

Key:
[1] = biological target: T1, Estrogen receptor (Mus musculus) (UniProt O08537+P19785); assay: Percent inhibition of estrone-stimulated uterine growth in immature mouse at 5 ug dose; assay type: functional
Method in brief: (§1)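 Dorfman uterine weight test in immature female NMRI mice, ten per group, 20 days old and 10-12 g at start. Compounds were given in olive oil sc once daily for 3 days. Mice were killed 24 h after the last injection, and uteri were removed, dried at 100 °C for 24 h and weighed.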

[2] = biological target: T1, Estrogen receptor (Mus musculus); assay: Uterotrophic activity in mice at 5 ug dose; assay type: functional, tissue-based; conditions: Uterus
Method in brief: (§2)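 Dorfman uterine weight test in immature female NMRI mice (20 days old at start, 10-12 g; ten per group). Compound given sc daily in olive oil for 3 days. Animals killed 24 h after last injection; uteri removed, dried at 100 °C for 24 h and weighed.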

[3] = biological target: T1, Estrogen receptor (Mus musculus); assay: Antiuterotrophic activity in mice at 5 ug dose; assay type: functional; method in brief: as §1
[4] = biological target: T1, Estrogen receptor (Mus musculus); assay: Percent inhibition of estrone-stimulated uterine growth in immature mouse at 25 ug dose; assay type: functional; method in brief: as §1
[5] = biological target: T1, Estrogen receptor (Mus musculus); assay: Antiuterotrophic activity in mice at 25 ug dose; assay type: functional; method in brief: as §1
[6] = tested on: Mus musculus; assay: Effect on estrogen and progesterone receptors positive hormone-dependent postmenopausal human mammary carcinoma tumor growth in nude mice at 2.8 mg/kg/day; assay type: functional
Method in brief: (§3)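 Nude mice carried serially transplanted hormone-dependent human mammary carcinoma. Compounds in olive oil were given sc 6 times a week for 4-5 weeks. Two tumor diameters were measured weekly, and size at treatment start was set as 1. Tumor size was averaged after 5 weeks of therapy.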

[7] = biological target: T1, Estrogen receptor (Mus musculus); assay: Percent inhibition of estrone-stimulated uterine growth in immature mouse at 100 ug dose; assay type: functional; method in brief: as §1
[8] = biological target: T1, Estrogen receptor (Mus musculus); assay: Uterotrophic activity in mice at 100 ug dose; assay type: functional, tissue-based; conditions: Uterus; method in brief: as §1
[9] = biological target: T1, Estrogen receptor (Mus musculus); assay: Uterotrophic activity in mice at 50 ug dose; assay type: functional, tissue-based; conditions: Uterus; method in brief: as §2
[10] = tested on: Estrogen receptor (Bos taurus); assay: In vitro relative binding affinity for Estrogen receptor compared to [3H]estradiol
[11] = biological target: T1, Estrogen receptor (Mus musculus); assay: Antiuterotrophic activity in mice at 100 ug dose; assay type: functional; method in brief: as §1
[12] = biological target: T1, Estrogen receptor (Mus musculus); assay: Uterotrophic activity in mice at 500 ug dose; assay type: functional, tissue-based; conditions: Uterus; method in brief: as §2
[13] = tested on: Mus musculus; assay: Effect on estrogen and progesterone receptors positive hormone-dependent postmenopausal human mammary carcinoma tumor growth in nude mice at 2.0 mg/kg/day; assay type: functional; method in brief: as §3
[14] = biological target: T1, Estrogen receptor (Mus musculus); assay: Antiuterotrophic activity in mice at 50 ug dose; assay type: functional; method in brief: as §1
[15] = biological target: T1, Estrogen receptor (Mus musculus); assay: Uterotrophic activity in mice at 8 ug dose; assay type: functional, tissue-based; conditions: Uterus; method in brief: as §2
[16] = tested on: Rattus norvegicus; assay: Percent unchanged DMBA-induced hormone-dependent mammary carcinoma in rats at 4.0 mg/kg/day; assay type: functional
Method in brief: (§4)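 Female Sprague-Dawley rats received a single 20 mg DMBA dose by gastric intubation at 50 days of age. About 4 weeks later, rats bearing at least one tumor >140 mm² were grouped in tens. Compounds in olive oil were given sc 6 times a week for 28 days. Tumor area (length × width) was measured twice weekly.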

[17] = biological target: T1, Estrogen receptor (Mus musculus); assay: Uterotrophic activity in mice at 80 ug dose; assay type: functional, tissue-based; conditions: Uterus; method in brief: as §2
[18] = tested on: Rattus norvegicus; assay: Percent remission of DMBA-induced hormone-dependent mammary carcinoma in rats at 4.0 mg/kg/day; assay type: functional; method in brief: as §4
[19] = tested on: Rattus norvegicus; assay: Effect on DMBA-induced hormone-dependent mammary carcinoma tumor growth in rats at 4.0 mg/kg/day; assay type: functional; method in brief: as §4
[20] = biological target: T1, Estrogen receptor (Mus musculus); assay: Percent inhibition of estrone-stimulated uterine growth in immature mouse at 50 ug dose; assay type: functional; method in brief: as §1
[21] = tested on: Rattus norvegicus; assay: Effect on DMBA-induced hormone-dependent mammary carcinoma tumor growth in rats at 0.5 mg/kg/day; assay type: functional; method in brief: as §4
[22] = tested on: Rattus norvegicus; assay: Percent progression of DMBA-induced hormone-dependent mammary carcinoma in rats at 1.0 mg/kg/day; assay type: functional; method in brief: as §4
[23] = biological target: T1, Estrogen receptor (Mus musculus); assay: Uterotrophic activity in mice at 800 ug dose; assay type: functional, tissue-based; conditions: Uterus; method in brief: as §2
[24] = tested on: Rattus norvegicus; assay: Effect on DMBA-induced hormone-dependent mammary carcinoma tumor growth in rats at 0.5 mg/kg/day (initial tumor number); assay type: functional; method in brief: as §4
[25] = tested on: Rattus norvegicus; assay: Percent remission of DMBA-induced hormone-dependent mammary carcinoma in rats at 1.0 mg/kg/day; assay type: functional; method in brief: as §4
[26] = tested on: Rattus norvegicus; assay: Effect on DMBA-induced hormone-dependent mammary carcinoma tumor number in rats at 0.5 mg/kg/day; assay type: functional; method in brief: as §4
[27] = tested on: Rattus norvegicus; assay: Percent partial remission of DMBA-induced hormone-dependent mammary carcinoma in rats at 1.0 mg/kg/day; assay type: functional; method in brief: as §4
[28] = tested on: Rattus norvegicus; assay: Percent remission of DMBA-induced hormone-dependent mammary carcinoma in rats at 0.5 mg/kg/day; assay type: functional; method in brief: as §4
[29] = tested on: Rattus norvegicus; assay: Effect on DMBA-induced hormone-dependent mammary carcinoma tumor growth in rats at 4.0 mg/kg/day (initial tumor number); assay type: functional; method in brief: as §4
[30] = tested on: Rattus norvegicus; assay: Percent progression of DMBA-induced hormone-dependent mammary carcinoma in rats at 0.5 mg/kg/day (Percent of tumors with progression); assay type: functional; method in brief: as §4
[31] = tested on: Mus musculus; assay: Effect on estrogen and progesterone receptors positive hormone-dependent postmenopausal human mammary carcinoma tumor growth in nude mice at 1.0 mg/kg/day dose; assay type: functional; method in brief: as §3
[32] = tested on: Rattus norvegicus; assay: Effect on DMBA-induced hormone-dependent mammary carcinoma tumor number in rats at 4.0 mg/kg/day; assay type: functional; method in brief: as §4
[33] = tested on: Rattus norvegicus; assay: Percent progression of DMBA-induced hormone-dependent mammary carcinoma in rats at 4.0 mg/kg/day; assay type: functional; method in brief: as §4
[34] = tested on: Rattus norvegicus; assay: Percent unchanged DMBA-induced hormone-dependent mammary carcinoma in rats at 1.0 mg/kg/day; assay type: functional; method in brief: as §4
[35] = tested on: Rattus norvegicus; assay: Percent partial remission of DMBA-induced hormone-dependent mammary carcinoma in rats at 0.5 mg/kg/day; assay type: functional; method in brief: as §4
[36] = tested on: Rattus norvegicus; assay: Effect on DMBA-induced hormone-dependent mammary carcinoma tumor number in rats at 1.0 mg/kg/day; assay type: functional; method in brief: as §4
[37] = tested on: Rattus norvegicus; assay: Percent unchanged DMBA-induced hormone-dependent mammary carcinoma in rats at 0.5 mg/kg/day; assay type: functional; method in brief: as §4
[38] = tested on: Rattus norvegicus; assay: Effect on DMBA-induced hormone-dependent mammary carcinoma tumor growth in rats at 1.0 mg/kg/day (initial tumor number); assay type: functional; method in brief: as §4
[39] = tested on: Rattus norvegicus; assay: Effect on DMBA-induced hormone-dependent mammary carcinoma tumor growth in rats at 1.0 mg/kg/day; assay type: functional; method in brief: as §4
[40] = tested on: Rattus norvegicus; assay: Percent partial remission of DMBA-induced hormone-dependent mammary carcinoma in rats at 4.0 mg/kg/day; assay type: functional; method in brief: as §4
[41] = biological target: T1, Estrogen receptor (Mus musculus); assay: Antiuterotrophic activity in mice at 250 ug dose; assay type: functional; method in brief: as §1
[42] = biological target: T1, Estrogen receptor (Mus musculus); assay: Percent inhibition of estrone-stimulated uterine growth in immature mouse at 250 ug dose; assay type: functional; method in brief: as §1
[43] = biological target: T1, Estrogen receptor (Mus musculus); assay: Uterotrophic activity in mice at 10 ug dose; assay type: functional, tissue-based; conditions: Uterus; method in brief: as §1
[44] = tested on: Mus musculus; assay: Effect on estrogen and progesterone receptors positive hormone-dependent postmenopausal human mammary carcinoma tumor growth in nude mice at 2.4 mg/kg/day; assay type: functional; method in brief: as §3
[45] = tested on: Mus musculus; assay: Effect on estrogen and progesterone receptors positive hormone-dependent postmenopausal human mammary carcinoma tumor growth in nude mice at 2.6 mg/kg/day; assay type: functional; method in brief: as §3
[46] = biological target: T1, Estrogen receptor (Mus musculus); assay: Uterotrophic activity in mice at 1 ug dose; assay type: functional, tissue-based; conditions: Uterus; method in brief: as §1

T1 sequence (O08537 whole entry, looked up): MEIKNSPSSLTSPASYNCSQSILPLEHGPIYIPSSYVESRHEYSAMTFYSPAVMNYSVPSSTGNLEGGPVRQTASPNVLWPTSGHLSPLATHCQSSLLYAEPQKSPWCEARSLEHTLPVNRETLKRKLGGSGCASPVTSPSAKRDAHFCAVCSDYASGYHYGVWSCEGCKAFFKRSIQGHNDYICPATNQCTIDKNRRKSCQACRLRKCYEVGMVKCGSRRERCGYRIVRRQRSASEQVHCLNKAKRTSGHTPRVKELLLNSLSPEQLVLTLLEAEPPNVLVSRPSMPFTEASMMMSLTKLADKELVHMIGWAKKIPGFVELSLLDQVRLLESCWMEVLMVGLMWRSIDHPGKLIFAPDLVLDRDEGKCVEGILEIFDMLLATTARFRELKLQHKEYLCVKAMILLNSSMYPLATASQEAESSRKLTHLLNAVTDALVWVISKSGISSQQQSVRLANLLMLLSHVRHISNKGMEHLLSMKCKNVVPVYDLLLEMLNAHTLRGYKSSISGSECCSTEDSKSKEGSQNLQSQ
T1 sequence (P19785 whole entry, looked up): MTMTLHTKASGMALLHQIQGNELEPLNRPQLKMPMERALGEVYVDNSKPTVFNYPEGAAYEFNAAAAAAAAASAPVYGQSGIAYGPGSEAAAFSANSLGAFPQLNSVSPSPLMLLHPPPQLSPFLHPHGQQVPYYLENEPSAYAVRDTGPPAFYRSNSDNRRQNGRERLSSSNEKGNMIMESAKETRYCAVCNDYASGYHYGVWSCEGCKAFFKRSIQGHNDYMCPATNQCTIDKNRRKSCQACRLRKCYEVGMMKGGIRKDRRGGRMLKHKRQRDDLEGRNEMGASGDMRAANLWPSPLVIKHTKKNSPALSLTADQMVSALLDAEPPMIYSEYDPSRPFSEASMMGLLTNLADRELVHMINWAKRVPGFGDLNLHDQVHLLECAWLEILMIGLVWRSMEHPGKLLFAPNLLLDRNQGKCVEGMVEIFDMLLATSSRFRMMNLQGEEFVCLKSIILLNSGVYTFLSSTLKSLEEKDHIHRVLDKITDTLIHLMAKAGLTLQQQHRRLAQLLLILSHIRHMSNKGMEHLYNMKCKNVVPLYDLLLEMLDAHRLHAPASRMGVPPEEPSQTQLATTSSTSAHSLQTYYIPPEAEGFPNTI

In the case of `CCCC1(c2cccc(OC(C)=O)c2)OC1(CCC)c1cccc(OC(C)=O)c1` (stereo not drawn), the inhibition [1] is reported as 15.6%, the Effect [2] is reported as 21.8 and the Effect [3] is reported as 34.1. It also gave an inhibition [4] of 7.8%, an Effect [5] of 36.3 and a Tumor size [6] of 1.85. The inhibition [7] was 0%, the Effect [8] was 31.1 and the Effect [9] was 22.1. For the same compound, the RBA [10] was 1.7%, the Effect [11] was 39.4 and the Effect [12] was 33.3.
For `CCC1(c2cccc(O)c2)OC1(CC)c1cccc(O)c1` (stereo not drawn), the Tumor size [13] was 1.85, the Effect [14] was 33 and the Effect [15] was 29.4. The inhibition [1] was 52.5%, the Tumors [16] was 12% and the Effect [17] was 33. For the same compound, the Tumors [18] was 61%, the Change [19] was -16% and the inhibition [20] was 34.3%. For the same compound, the Change [21] was 18%, the Tumors [22] was 10% and the Effect [3] was 27.6. It also gave an Effect [23] of 43.6, a No. of tumors [24] of 27 and a Tumors [25] of 76%. For the same compound, the No. of tumors [26] was 18, the Tumors [27] was 13% and the Tumors [28] was 69%. For the same compound, the No. of tumors [29] was 29, the Tumors [30] was 13% and the Tumor size [31] was 2.9. For the same compound, the No. of tumors [32] was 4, the inhibition [7] was 2.7% and the Tumors [33] was 15%. The Tumors [34] was 0%, the Tumors [35] was 13% and the No. of tumors [36] was 10. The Tumors [37] was 5%, the RBA [10] was 5.4% and the No. of tumors [38] was 31. The Effect [11] was 42.2, the Change [39] was -52% and the Tumors [40] was 12%.
In the case of `CCC/C(=C(/CCC)c1cccc(OC(C)=O)c1)c1cccc(OC(C)=O)c1`, the Tumor size [6] is reported as 2.32 and the RBA [10] is reported as 1.3%.
Compound `CC(=O)Oc1cccc(C2(C)OC2(C)c2cccc(OC(C)=O)c2)c1` (stereo not drawn) has an inhibition [1] of 17.4%, an Effect [3] of 37.9 and an inhibition [4] of 23%. For the same compound, the Effect [5] was 36.1, the Effect [41] was 33.1 and the inhibition [7] was 33.4%. It also gave an Effect [8] of 15, an inhibition [42] of 31.7% and an RBA [10] of 0.8%. For the same compound, the Effect [43] was 17, the Tumor size [44] was 2.72 and the Effect [11] was 32.6. For the same compound, the Effect [12] was 20.6.
For `CCC1(c2cccc(OC(C)=O)c2)OC1(CC)c1cccc(OC(C)=O)c1` (stereo not drawn), the Effect [14] was 36.4, the inhibition [1] was 33.5% and the Tumor size [45] was 2.38. For the same compound, the inhibition [20] was 22.6%, the Effect [3] was 33.2 and the inhibition [7] was 0%. The Effect [8] was 36.2, the Effect [9] was 33.4 and the RBA [10] was 4.2%. For the same compound, the Effect [43] was 30.3, the Effect [46] was 22.2 and the Effect [11] was 43.7. It also gave an Effect [12] of 38.6.
